Results published in ChEMBL document CHEMBL1151261, “Antineoplastic agents. 509: synthesis of fluorcombstatin phosphate and related 3-halostilbenes(1)” (J Nat Prod, 2005).
In brackets after ≈: the same amount, converted by molar mass. Activity calls are given as the source filed them. No cut-off for these calls is given here.

Key:
[1] = system: KM-20L2; assay: Cytotoxicity against human KM20L2 cells after 48 hrs by sulforhodamine B assay; format: functional; conditions: KM-20L2, 48 h
In short: (§1)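 Human tumor lines exposed to compound for 48 h, then fixed with trichloroacetic acid and stained with sulforhodamine B (NCI standard protocol); optical density read on a microplate reader. GI50 is the concentration giving a 50% reduction in net protein increase, calculated from optical density data.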

[2] = system: DU-145; assay: Cytotoxicity against human DU145 cells after 48 hrs by sulforhodamine B assay; format: functional; conditions: DU-145, 48 h; in short: as §1
[3] = system: Cryptococcus neoformans; assay: Antimicrobial activity against Cryptococcus neoformans ATCC 90112 at 64 ug/mL after 72 hrs by broth microdilution assay; format: functional, organism-based
In short: (§2)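 Yeast NCCLS broth microdilution (M27-A). Inoculum 0.5 to 2.5×10^3 CFU/mL; 2-fold dilutions in 0.165 M MOPS-buffered RPMI 1640, pH 7.0; compound from DMSO, DMSO-only turbidity control; 35 °C without agitation; read at 72 h (Cryptococcus). MIC = lowest concentration giving no visible growth.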

[4] = system: Candida albicans; assay: Antimicrobial activity against Candida albicans ATCC 90028 at 64 ug/mL after 48 hrs by broth microdilution assay; format: functional, organism-based
In short: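 Yeast NCCLS broth microdilution (M27-A). Inoculum 0.5 to 2.5×10^3 CFU/mL; 2-fold dilutions in 0.165 M MOPS-buffered RPMI 1640, pH 7.0; compound from DMSO, DMSO-only turbidity control; 35 °C without agitation; read at 48 h (Candida). MIC = lowest concentration giving no visible growth.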

[5] = system: Staphylococcus aureus; assay: Antimicrobial activity against Staphylococcus aureus ATCC 29213 at 64 ug/mL after 24 hrs by broth microdilution assay; format: functional, organism-based
In short: (§3)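 NCCLS bacterial broth microdilution (M7-A5). Overnight colonies diluted to about 5×10^5 CFU/mL final; 2-fold compound dilutions (DMSO stock) in cation-adjusted Mueller Hinton II broth; DMSO turbidity control; 35 °C without agitation, 24 h. MIC = lowest concentration with optically clear wells.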

[6] = system: Streptococcus pneumoniae; assay: Antimicrobial activity against Streptococcus pneumoniae ATCC 6303 at 64 ug/mL after 24 hrs by broth microdilution assay; format: functional, organism-based
In short: (§4)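 Streptococcus tested by NCCLS broth microdilution in cation-adjusted MHII broth with 3% lysed horse blood. Final inoculum about 5×10^5 CFU/mL; 2-fold compound dilutions from DMSO; DMSO turbidity control; 35 °C without agitation, 24 h. MIC = lowest concentration with no visible growth.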

[7] = system: Enterococcus faecalis; assay: Antimicrobial activity against Enterococcus faecalis ATCC 29212 at 64 ug/mL after 24 hrs by broth microdilution assay; format: functional, organism-based; in short: as §3
[8] = system: Micrococcus luteus; assay: Antimicrobial activity against Micrococcus luteus Presque Isle 456 at 64 ug/mL after 24 hrs by broth microdilution assay; format: functional, organism-based; in short: as §3
[9] = system: Escherichia coli; assay: Antimicrobial activity against Escherichia coli ATCC 25922 at 64 ug/mL after 24 hrs by broth microdilution assay; format: functional, organism-based; in short: as §3
[10] = system: Enterobacter cloacae; assay: Antimicrobial activity against Enterobacter cloacae ATCC 13047 at 64 ug/mL after 24 hrs by broth microdilution assay; format: functional, organism-based; in short: as §3
[11] = system: Stenotrophomonas maltophilia; assay: Antimicrobial activity against Stenotrophomonas maltophilia ATCC 13637 at 64 ug/mL after 24 hrs by broth microdilution assay; format: functional, organism-based; in short: as §3
[12] = system: NCI-H460; assay: Cytotoxicity against human NCI-H460 cells after 48 hrs by sulforhodamine B assay; format: functional; conditions: NCI-H460, 48 h; in short: as §1
[13] = system: Neisseria gonorrhoeae; assay: Antimicrobial activity against Neisseria gonorrhoeae ATCC 49226 at 64 ug/mL after 24 hrs by broth microdilution assay; format: functional, organism-based
In short: (§5)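 Neisseria tested by NCCLS broth microdilution in gonococcal typing broth. Final inoculum about 5×10^5 CFU/mL; 2-fold compound dilutions from DMSO; DMSO turbidity control; 37 °C with 5% CO₂ without agitation, 24 h. MIC = lowest concentration with no visible growth.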

[14] = system: BXPC-3; assay: Cytotoxicity against human BxPC3 cells after 48 hrs by sulforhodamine B assay; format: functional; conditions: BXPC-3, 48 h; in short: as §1
[15] = system: MCF7; assay: Cytotoxicity against human MCF7 cells after 48 hrs by sulforhodamine B assay; format: functional; conditions: MCF7, 48 h; in short: as §1
[16] = system: SF-268; assay: Cytotoxicity against human SF268 cells after 48 hrs by sulforhodamine B assay; format: functional; conditions: SF-268, 48 h; in short: as §1
[17] = system: P388; assay: Cytotoxicity against mouse P388 cells after 48 hrs by Coulter particle counting; conditions: P388, 48 h, read-out: ED50 (the source's name)
[18] = Inhibition of tubulin polymerization
In short: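 Turbidimetry at 350 nm. Compound at varying concentrations preincubated with 10 μM (1.0 mg/mL) purified tubulin, chilled on ice, then 0.4 mM GTP added and polymerization followed at 30 °C. Extent of polymerization at 20 min measured.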

[19] = Displacement of [3H]colchicine from tubulin
In short: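 [3H]colchicine binding with 1.0 μM tubulin, 5.0 μM [3H]colchicine and inhibitor at 1.0 μM.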

[20] = system: HUVEC; assay: Induction of microtubule damage in HUVEC at 1 uM after 30 mins; format: functional, cell-based; conditions: Homo sapiens
In short: (§6)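 Primary HUVECs from umbilical cords grown in M199 with 20% human serum, CD31-authenticated. About 3×10^4 cells on gelatin-coated coverslips, 24 h at 37 °C, then compound from DMSO for 30 min to 4 h, in duplicate. Cells methanol-fixed, stained with anti-α-tubulin and TRITC secondary plus Hoechst, imaged by confocal microscopy and scored for microtubule damage.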

[21] = system: HUVEC; assay: Induction of microtubule damage in HUVEC at 1 uM after 1 hr; format: functional, cell-based; conditions: Homo sapiens; in short: as §6
[22] = system: HUVEC; assay: Induction of microtubule damage in HUVEC at 1 uM after 2 hrs; format: functional, cell-based; conditions: Homo sapiens; in short: as §6
[23] = system: HUVEC; assay: Induction of microtubule damage in HUVEC at 1 uM after 4 hrs; format: functional, cell-based; conditions: Homo sapiens; in short: as §6
[24] = system: HUVEC; assay: Induction of microtubule depolymerization in HUVEC at 10 uM after 30 mins; format: functional, cell-based; conditions: Homo sapiens; in short: as §6
[25] = system: HUVEC; assay: Induction of microtubule depolymerization in HUVEC at 10 uM after 1 hr; format: functional, cell-based; conditions: Homo sapiens; in short: as §6
[26] = system: HUVEC; assay: Induction of microtubule depolymerization in HUVEC at 10 uM after 2 hrs; format: functional, cell-based; conditions: Homo sapiens; in short: as §6
[27] = system: HUVEC; assay: Induction of microtubule depolymerization in HUVEC at 10 uM after 4 hrs; format: functional, cell-based; conditions: Homo sapiens; in short: as §6
[28] = Cytotoxicity against HUVEC; format: cell-based; conditions: human, HUVEC cells; read-out: ED50 (the source's name)
In short: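 Commercial HUVECs grown in EGM-2 medium. Growth measured by the sulforhodamine B assay: 48 h exposure, TCA fixation, SRB stain, optical density read. ED50 = concentration giving 50% inhibition, taken from plotted data.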

[29] = system: HUVEC; assay: Reduction of cord length in HUVEC at 0.01 ug/mL; format: functional, cell-based; conditions: Homo sapiens
In short: (§7)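 Matrigel cord formation (NCI DTP protocol). Commercial HUVECs in EGM-2; Matrigel polymerized 15 min at RT then 30 min at 37 °C; 100 μL of 2×10^5 cells/mL plus compound solution; 24 h incubation. Imaged by inverted microscope; cord length and junction number compared with untreated controls.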

[30] = system: HUVEC; assay: Reduction of cord length in HUVEC at 0.001 ug/mL; format: functional, cell-based; conditions: Homo sapiens; in short: as §7
[31] = system: HUVEC; assay: Reduction of junction numbers in HUVEC at 0.01 ug/mL; format: functional, cell-based; conditions: Homo sapiens; in short: as §7
[32] = system: HUVEC; assay: Reduction of junction numbers in HUVEC at 0.001 ug/mL; format: functional, cell-based; conditions: Homo sapiens; in short: as §7
[33] = system: Cryptococcus neoformans; assay: Antimicrobial activity against Cryptococcus neoformans ATCC 90112 after 72 hrs by broth microdilution assay; format: functional; conditions: ATCC 90112, 72 h; in short: as §2
[34] = system: Streptococcus pneumoniae; assay: Antimicrobial activity against Streptococcus pneumoniae ATCC 6303 after 24 hrs by broth microdilution assay; format: functional; conditions: ATCC 6303, 24 h; in short: as §4
[35] = system: Micrococcus luteus; assay: Antimicrobial activity against Micrococcus luteus Presque Isle 456 after 24 hrs by broth microdilution assay; format: functional; in short: as §3
[36] = system: Neisseria gonorrhoeae; assay: Antimicrobial activity against Neisseria gonorrhoeae ATCC 49226 after 24 hrs by broth microdilution assay; format: functional; conditions: ATCC 49226, 24 h; in short: as §5
[37] = system: Staphylococcus aureus; assay: Antimicrobial activity against Staphylococcus aureus ATCC 29213 after 24 hrs by broth microdilution assay; format: functional; conditions: ATCC 29213, 24 h; in short: as §3
[38] = system: HUVEC; assay: Induction of microtubule depolymerization in HUVEC at 1 uM after 2 hrs; format: functional, cell-based; conditions: Homo sapiens
In short: (§8)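 Primary HUVECs from umbilical cords, grown in M199 with 20% human serum, were seeded (~3×10^4) on gelatin-coated coverslips and grown 24 h at 37 °C. Compound in DMSO was added (final 1, 10 or 100 μM), with duplicate plates. Cells were fixed in ice-cold methanol and immunostained for α-tubulin (TRITC secondary) and with Hoechst. Microtubule disruption was scored by confocal microscopy.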

[39] = system: HUVEC; assay: Induction of microtubule depolymerization in HUVEC at 1 uM after 4 hrs; format: functional, cell-based; conditions: Homo sapiens; in short: as §8

| Structure (SMILES) | GI50 [1] [µg/mL] | GI50 [2] [µg/mL] | Activity [4] | Activity [5] | Activity [7] | Activity [9] | Activity [10] | Activity [11] | GI50 [12] [µg/mL] | GI50 [14] [µg/mL] | GI50 [15] [µg/mL] | GI50 [16] [µg/mL] | EC50 [17] [µg/mL] | IC50 [18] [nM] | Activity [19] [%] | Activity [20] | MIC [33] [µg/mL] | MIC [34] [µg/mL] | MIC [35] [µg/mL] | MIC [36] [µg/mL] | other results |
| --- | --- | --- | --- | --- | --- | --- | --- | --- | --- | --- | --- | --- | --- | --- | --- | --- | --- | --- | --- | --- | --- |
| COc1ccc(/C=C/c2cc(Br)c(OC)c(OC)c2)cc1O | 1.2 (≈ 3.29 µM) | 0.13 (≈ 0.356 µM) | inactive | inactive | inactive | inactive | inactive | inactive | 0.15 (≈ 0.411 µM) | 1.6 (≈ 4.38 µM) | 0.14 (≈ 0.383 µM) | 0.18 (≈ 0.493 µM) | 0.0174 (≈ 0.0476 µM) | – | – | – | – | – | – | – | Activity [3]: inactive; Activity [6]: inactive; Activity [8]: inactive; Activity [13]: inactive |
| COc1ccc(/C=C\c2cc(F)c(OC)c(OC)c2)cc1O [FLUORCOMBSTATIN] | > 1 | 0.0019 (≈ 0.00624 µM) | inactive | inactive | inactive | inactive | inactive | inactive | < 0.0032 | 0.745 (≈ 2.45 µM) | < 0.0027 | < 0.0016 | < 0.002 | 1500 | 75 | Active | 64 (≈ 210 µM) | 64 (≈ 210 µM) | 32 (≈ 105 µM) | 32 (≈ 105 µM) | Activity [21]: Active; Activity [22]: Active; Activity [23]: Active; Activity [24]: Active; Activity [25]: Active; Activity [26]: Active; Activity [27]: Active; CC50 [28]: 0.00025 µg/mL (≈ 0.000822 µM); Activity [29]: Active; Activity [30]: Active; Activity [31]: Active; Activity [32]: Active |
| COc1ccc(/C=C/c2cc(F)c(OC)c(OC)c2)cc1O | 0.53 (≈ 1.74 µM) | 0.18 (≈ 0.591 µM) | inactive | – | inactive | inactive | inactive | inactive | 0.18 (≈ 0.591 µM) | 2.2 (≈ 7.23 µM) | 0.051 (≈ 0.168 µM) | 0.35 (≈ 1.15 µM) | 0.253 (≈ 0.831 µM) | – | – | – | 64 (≈ 210 µM) | 64 (≈ 210 µM) | 16 (≈ 52.6 µM) | 8 (≈ 26.3 µM) | MIC [37]: 32 µg/mL (≈ 105 µM) |
| COc1ccc(/C=C\c2cc(Cl)c(OC)c(OC)c2)cc1O | 0.27 (≈ 0.842 µM) | 0.00025 (≈ 0.000779 µM) | inactive | inactive | inactive | inactive | inactive | inactive | 0.00026 (≈ 0.000811 µM) | 0.32 (≈ 0.998 µM) | 0.0026 (≈ 0.00811 µM) | < 0.0009 | 0.0024 (≈ 0.00748 µM) | 1600 | 85 | Active | 64 (≈ 200 µM) | 32 (≈ 99.8 µM) | 32 (≈ 99.8 µM) | 16 (≈ 49.9 µM) | Activity [21]: Active; Activity [24]: Active; Activity [25]: Active; Activity [26]: Active; Activity [27]: Active; Activity [38]: Active; Activity [39]: Active |
